Source: ChEMBL document CHEMBL1142004, “Dipeptidyl aspartyl fluoromethylketones as potent caspase inhibitors: peptidomimetic replacement of the P2 alpha-amino acid by a alpha-hydroxy acid” (Bioorg Med Chem Lett, 2005)

Columns and labels:
HeLa = test: Concentration tested for 50% of TNF- alpha induce HeLa cell protection was determined; type: functional, cell-based; settings: Homo sapiens
Procedure, shortened: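 HeLa cells were treated with TNF-α to induce apoptosis, with inhibitor present. Viability was quantified by calcein AM uptake. The value is the inhibitor concentration giving 50% cell protection.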

Mus musculus [1] = test: Survival of mice with 0.25 mg/kg of compound treatment after induction of apoptosis by anti-Fas antibody at 3 days(n=6); type: functional; settings: 72 h
Procedure, shortened: (§1)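 Mice received an IV injection of anti-Fas monoclonal antibody; untreated controls received 8 µg. Five minutes later they received an IV dose of inhibitor in an aqueous vehicle containing 50 mM Tris–HCl, or vehicle alone. Six mice per group. Survivors were counted at 1, 3, 6 and 24 h and at 3 days, when the experiment ended, and reported as a percentage of each group.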

Caspase-6 = molecular target: T1, Caspase-6 (Homo sapiens, UniProt P55212); test: Inhibitory concentration against Caspase-6
T1 sequence (P55212 whole entry): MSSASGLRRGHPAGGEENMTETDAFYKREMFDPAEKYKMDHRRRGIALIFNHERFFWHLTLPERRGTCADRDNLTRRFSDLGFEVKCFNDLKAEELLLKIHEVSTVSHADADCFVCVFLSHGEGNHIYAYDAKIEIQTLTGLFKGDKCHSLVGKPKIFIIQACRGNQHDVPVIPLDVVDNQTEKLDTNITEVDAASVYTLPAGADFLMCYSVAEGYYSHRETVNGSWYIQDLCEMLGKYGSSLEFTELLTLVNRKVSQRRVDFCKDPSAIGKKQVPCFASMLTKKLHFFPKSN

Mus musculus [2] = test: Survival of mice with 0 mg/kg of compound treatment after induction of apoptosis by anti-Fas antibody at 6 hr (n=6); type: functional; procedure, shortened: as §1
Mus musculus [3] = test: Survival of mice with 1 mg/kg of compound treatment after induction of apoptosis by anti-Fas antibody at 6 hr (n=6); type: functional; procedure, shortened: as §1
Mus musculus [4] = test: Survival of mice with 1 mg/kg of compound treatment after induction of apoptosis by anti-Fas antibody at 24 hr (n=6); type: functional; procedure, shortened: as §1
[5] = molecular target: T2, Calpain-1 catalytic subunit (Homo sapiens, UniProt P07384); test: Inhibitory concentration against Calpain 1
T2 sequence (P07384 whole entry): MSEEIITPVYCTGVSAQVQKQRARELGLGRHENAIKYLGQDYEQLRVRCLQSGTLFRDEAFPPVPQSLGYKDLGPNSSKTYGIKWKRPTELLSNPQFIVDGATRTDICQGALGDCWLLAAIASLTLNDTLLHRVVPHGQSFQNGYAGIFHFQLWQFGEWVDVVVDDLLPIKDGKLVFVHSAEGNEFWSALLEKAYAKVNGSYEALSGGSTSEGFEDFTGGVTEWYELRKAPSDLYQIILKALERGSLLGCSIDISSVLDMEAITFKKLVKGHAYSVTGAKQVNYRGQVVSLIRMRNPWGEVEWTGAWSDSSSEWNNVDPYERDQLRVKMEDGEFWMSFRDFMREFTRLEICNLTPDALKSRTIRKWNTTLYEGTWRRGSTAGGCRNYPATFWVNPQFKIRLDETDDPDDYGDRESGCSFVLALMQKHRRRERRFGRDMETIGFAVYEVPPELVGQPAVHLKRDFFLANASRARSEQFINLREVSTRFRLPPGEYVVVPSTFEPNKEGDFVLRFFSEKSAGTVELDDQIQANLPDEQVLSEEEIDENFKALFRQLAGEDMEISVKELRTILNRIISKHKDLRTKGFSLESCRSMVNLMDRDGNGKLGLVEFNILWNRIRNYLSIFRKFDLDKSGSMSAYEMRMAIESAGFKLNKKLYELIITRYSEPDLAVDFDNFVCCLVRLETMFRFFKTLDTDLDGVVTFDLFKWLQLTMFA
Procedure, shortened: (§2)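 Isolated-enzyme inhibition assays (calpain-1, cathepsin B, factor Xa) tested inhibitor at concentrations up to 100,000 nM. The read-out was IC50.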

Mus musculus [6] = test: Survival of mice with 10 mg/kg of compound treatment after induction of apoptosis by anti-Fas antibody at 6 hr (n=6); type: functional; procedure, shortened: as §1
Mus musculus [7] = test: Survival of mice with 0 mg/kg of compound treatment after induction of apoptosis by anti-Fas antibody at 3 hr (n=6); type: functional; procedure, shortened: as §1
Caspase-8 = Caspase-8 (Homo sapiens, UniProt Q14790); test: Inhibitory concentration against Caspase-8
Chain of Caspase-8 (Q14790 217-374 limits assumed): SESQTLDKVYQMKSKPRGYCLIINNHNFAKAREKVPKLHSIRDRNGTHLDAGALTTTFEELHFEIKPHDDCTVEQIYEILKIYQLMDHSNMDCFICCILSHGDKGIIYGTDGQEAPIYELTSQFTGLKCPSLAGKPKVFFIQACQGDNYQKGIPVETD
Chain of Caspase-8 (Q14790 385-479 limits assumed): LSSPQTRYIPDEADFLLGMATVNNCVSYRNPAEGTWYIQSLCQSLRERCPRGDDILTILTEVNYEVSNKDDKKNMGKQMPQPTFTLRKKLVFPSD

[8] = Inhibitory concentration against Cathepsin B; procedure, shortened: as §2
Mus musculus [9] = test: Survival of mice with 0.25 mg/kg of compound treatment after induction of apoptosis by anti-Fas antibody at 1 hr (n=6); type: functional; procedure, shortened: as §1
Mus musculus [10] = test: Survival of mice with 10 mg/kg of compound treatment after induction of apoptosis by anti-Fas antibody at 1 hr (n=6); type: functional; procedure, shortened: as §1
Mus musculus [11] = test: Survival of mice with 0.25 mg/kg of compound treatment after induction of apoptosis by anti-Fas antibody at 6 hr (n=6); type: functional; procedure, shortened: as §1
Mus musculus [12] = test: Survival of mice with 0 mg/kg of compound treatment after induction of apoptosis by anti-Fas antibody at 24 hr (n=6); type: functional; procedure, shortened: as §1
Mus musculus [13] = test: Survival of mice with 10 mg/kg of compound treatment after induction of apoptosis by anti-Fas antibody at 3 days(n=6); type: functional; settings: 72 h; procedure, shortened: as §1
Mus musculus [14] = test: Survival of mice with 10 mg/kg of compound treatment after induction of apoptosis by anti-Fas antibody at 24 hr (n=6); type: functional; procedure, shortened: as §1
[15] = Inhibitory concentration against Coagulation factor X; procedure, shortened: as §2
Caspase-9 = molecular target: T3, Caspase-9 (Homo sapiens, UniProt P55211); test: Inhibitory concentration against Caspase-9
T3 sequence (P55211 whole entry): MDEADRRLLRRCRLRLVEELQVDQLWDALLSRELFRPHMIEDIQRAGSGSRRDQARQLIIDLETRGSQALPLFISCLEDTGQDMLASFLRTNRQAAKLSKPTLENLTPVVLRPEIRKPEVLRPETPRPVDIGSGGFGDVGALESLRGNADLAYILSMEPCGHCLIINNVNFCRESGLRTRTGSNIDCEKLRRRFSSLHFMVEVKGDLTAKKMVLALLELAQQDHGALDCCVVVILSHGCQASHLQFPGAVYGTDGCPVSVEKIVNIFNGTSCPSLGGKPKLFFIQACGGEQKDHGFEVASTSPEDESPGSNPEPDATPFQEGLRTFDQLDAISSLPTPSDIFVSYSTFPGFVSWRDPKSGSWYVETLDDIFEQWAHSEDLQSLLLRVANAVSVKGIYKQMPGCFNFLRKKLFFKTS

Mus musculus [16] = test: Survival of mice with 1 mg/kg of compound treatment after induction of apoptosis by anti-Fas antibody at 3 hr (n=6); type: functional; procedure, shortened: as §1
Mus musculus [17] = test: Survival of mice with 0.25 mg/kg of compound treatment after induction of apoptosis by anti-Fas antibody at 3 hr (n=6); type: functional; procedure, shortened: as §1
[18] = Inhibitory concentration against Caspase-1
Mus musculus [19] = test: Survival of mice with 1 mg/kg of compound treatment after induction of apoptosis by anti-Fas antibody at 3 days(n=6); type: functional; settings: 72 h; procedure, shortened: as §1
Caspase-7 = molecular target: T4, Caspase-7 (Homo sapiens, UniProt P55210); test: Inhibitory concentration against Caspase-7
T4 sequence (P55210 whole entry): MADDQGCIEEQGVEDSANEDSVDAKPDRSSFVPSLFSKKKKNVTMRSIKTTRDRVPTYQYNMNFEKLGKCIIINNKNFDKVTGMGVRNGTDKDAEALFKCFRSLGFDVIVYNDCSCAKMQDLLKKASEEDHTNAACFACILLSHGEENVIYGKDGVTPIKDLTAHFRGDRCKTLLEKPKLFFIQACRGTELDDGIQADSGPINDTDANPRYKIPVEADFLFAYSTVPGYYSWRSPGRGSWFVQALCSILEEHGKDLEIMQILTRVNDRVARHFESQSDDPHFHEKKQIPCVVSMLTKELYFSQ

Mus musculus [20] = test: Survival of mice with 0.25 mg/kg of compound treatment after induction of apoptosis by anti-Fas antibody at 24 hr (n=6); type: functional; procedure, shortened: as §1
Mus musculus [21] = test: Survival of mice with 10 mg/kg of compound treatment after induction of apoptosis by anti-Fas antibody at 3 hr (n=6); type: functional; procedure, shortened: as §1
Caspase-3 = molecular target: T5, Caspase-3 (Homo sapiens, UniProt P42574); test: Inhibitory concentration against human caspase-3
T5 sequence (P42574 whole entry): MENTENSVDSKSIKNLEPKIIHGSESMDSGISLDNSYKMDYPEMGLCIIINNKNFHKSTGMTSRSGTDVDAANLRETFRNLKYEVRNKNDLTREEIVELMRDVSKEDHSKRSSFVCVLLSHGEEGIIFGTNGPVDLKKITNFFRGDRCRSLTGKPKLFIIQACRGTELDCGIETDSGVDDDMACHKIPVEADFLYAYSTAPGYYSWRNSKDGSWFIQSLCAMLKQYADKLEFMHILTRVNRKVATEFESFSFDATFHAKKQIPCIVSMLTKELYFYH

Mus musculus [22] = test: Survival of mice with 0 mg/kg of compound treatment after induction of apoptosis by anti-Fas antibody at 1 hr (n=6); type: functional; procedure, shortened: as §1
Mus musculus [23] = test: Survival of mice with 0 mg/kg of compound treatment after induction of apoptosis by anti-Fas antibody at 3 days(n=6); type: functional; procedure, shortened: as §1

C[C@H](OC(=O)Nc1ccccc1)C(=O)NC(CC(=O)O)C(=O)CF (some centres undefined)
Concentration (HeLa): 1400 nM

CC(C)[C@H](OC(=O)Nc1ccccc1)C(=O)NC(CC(=O)O)C(=O)CF (some centres undefined)
survival at 0.25 mg/kg (Mus musculus [1]): 0% | IC50 (Caspase-6): 50 nM | Survival (Mus musculus [2]): 0% | Concentration (HeLa): 200 nM | survival at 1 mg/kg (Mus musculus [3]): 100% | survival at 1 mg/kg (Mus musculus [4]): 50% | IC50 [5]: > 100000 nM | survival at 10 mg/kg (Mus musculus [6]): 100% | Survival (Mus musculus [7]): 0% | IC50 (Caspase-8): 17 nM | IC50 [8]: > 100000 nM | survival at 0.25 mg/kg (Mus musculus [9]): 100% | survival at 10 mg/kg (Mus musculus [10]): 100% | survival at 0.25 mg/kg (Mus musculus [11]): 0% | Survival (Mus musculus [12]): 0% | survival at 10 mg/kg (Mus musculus [13]): 83% | survival at 10 mg/kg (Mus musculus [14]): 83% | IC50 [15]: > 100000 nM | IC50 (Caspase-9): 30 nM | survival at 1 mg/kg (Mus musculus [16]): 100% | survival at 0.25 mg/kg (Mus musculus [17]): 100% | IC50 [18]: 12 nM | survival at 1 mg/kg (Mus musculus [19]): 0% | IC50 (Caspase-7): 11 nM | survival at 0.25 mg/kg (Mus musculus [20]): 0% | survival at 10 mg/kg (Mus musculus [21]): 100% | IC50 (Caspase-3): 17 nM | Survival (Mus musculus [22]): 0% | Survival (Mus musculus [23]): 0%

CC(C)[C@H](NC(=O)Oc1ccccc1)C(=O)NC(CC(=O)O)C(=O)CF (some centres undefined)
Concentration (HeLa): 250 nM

CC(C)[C@H](OC(=O)Nc1ccccc1)C(=O)NC(CC(=O)O)C(=O)COc1cc(C(F)(F)F)nn1-c1ccccc1 (some centres undefined)
Concentration (HeLa): 1100 nM

CC(C)[C@H](OC(=O)Nc1ccccc1)C(=O)NC(CC(=O)O)C(=O)COC(=O)c1c(Cl)cccc1Cl (some centres undefined)
Concentration (HeLa): 1000 nM

CC(C)[C@H](OC(=O)Nc1ccc(Cl)cc1Cl)C(=O)NC(CC(=O)O)C(=O)CF (some centres undefined)
Concentration (HeLa): 100 nM
